Source: ChEMBL document CHEMBL1136744, “Synthesis and activity of substituted 2-phenylquinolin-4-amines, antagonists of immunostimulatory CpG-oligodeoxynucleotides” (J Med Chem, 2003)

Experiment: Ability to reverse action of CpG-ODN on WEHI 231 murine B-cell lymphoma cells
Format: functional, cell-based, Mus musculus
Method in brief: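 WEHI 231 murine B-lymphoma cells at 2 × 10⁵ per mL; anti-surface IgM (10 μg/mL) kills them, and CpG-ODN 1760 (6 µg/mL) reverses this. Compounds were added in triplicate at 3-fold dilutions, with or without anti-IgM. Cells were incubated 16 h at 37 °C, then pulsed with 0.5 μCi ³H-thymidine for 4 h. The concentration halving the CpG-ODN effect was read graphically from log dose-response plots. Quinacrine served as internal control.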

Log 1/EC50 | Structure (SMILES)
7.73 | CCN(CC)CCNc1cc(-c2ccc(C)cc2)nc2ccccc12
7.91 | Cc1ccc(-c2cc(NCCN(C)C)c3ccccc3n2)cc1
7.88 | CN1CCCC1CCNc1cc(-c2ccc(F)cc2)nc2ccccc12 (stereo unspecified)
7.8 | CN(C)CCCNc1cc(-c2ccc(N3CCCCC3)cc2)nc2ccccc12
7.62 | Fc1ccc(-c2cc(NCCN3CCCC3)c3ccccc3n2)cc1
7.76 | CN(C)CCCCNc1cc(-c2ccc(F)cc2)nc2ccccc12
7.33 | CN(C)CCCCNc1cc(-c2ccc(N3CCCCC3)cc2)nc2ccccc12
5.74 | Cc1ccc(-c2cc(NCCCCCO)c3ccccc3n2)cc1
8.15 | CN(C)CCNc1cc(-c2ccc(CN3CCN(C)CC3)cc2)nc2ccccc12
8.84 | CN(C)CCCCCNc1cc(-c2ccc(N3CCN(C)CC3)cc2)nc2ccccc12
6.98 | Cc1ccc(-c2cc(NCCCn3ccnc3)c3ccccc3n2)cc1
7.57 | Cc1ccc(-c2cc(NCCCN3CCOCC3)c3ccccc3n2)cc1
5.88 | Cc1ccc(-c2cc(OCCN(C)C)c3ccccc3n2)cc1
7.86 | Cc1ccc(-c2cc(NCCCN3CCN(C)CC3)c3ccccc3n2)cc1
7.86 | CN(C)CCCNc1cc(-c2ccc(F)cc2)nc2ccccc12
8.27 | CN(C)CCNc1cc(-c2ccc(N3CCCCC3)cc2)nc2ccccc12
7.88 | Cc1cccc(-c2cc(NCCCN(C)C)c3ccccc3n2)c1
7.81 | NCCCCCNc1cc(-c2ccc(F)cc2)nc2ccccc12
9 | CN(C)CCCNc1cc(-c2ccc(N3CCN(C)CC3)cc2)nc2ccccc12
7.65 | CCN(CC)CCNc1cc(-c2cccc(C)c2)nc2ccccc12
8.04 | CN(C)CCCNc1cc(-c2ccc(CN3CCN(C)CC3)cc2)nc2ccccc12
7.94 | Cc1ccc(-c2cc(NCCCN(C)C)c3ccccc3n2)cc1
7.66 | CCN1CCCC1CNc1cc(-c2ccc(C)cc2)nc2ccccc12 (stereo unspecified)
7.74 | Cc1cccc(-c2cc(NCCN(C)C)c3ccccc3n2)c1
9.12 | CN(C)CCNc1cc(-c2ccc(N3CCN(C)CC3)cc2)nc2ccccc12
8.91 | CN(C)CCCCNc1cc(-c2ccc(N3CCN(C)CC3)cc2)nc2ccccc12
5.16 | OCCCCCNc1cc(-c2ccc(F)cc2)nc2ccccc12

More lines, now with the values behind:

Structure (SMILES) | Log 1/EC50
CN1CCN(CCNc2cc(-c3ccc(F)cc3)nc3ccccc23)CC1 | 7.73
Cc1ccc(-c2cc(Nc3cc(CN4CCN(C)CC4)c(O)c(CN4CCN(C)CC4)c3)c3ccccc3n2)cc1 | 8.84
CN1CCN(Cc2cc(Nc3cc(-c4ccc(N5CCN(C)CC5)cc4)nc4ccccc34)cc(CN3CCN(C)CC3)c2O)CC1 | 8.85
CN1CCN(CCNc2cc(-c3ccc(N4CCN(C)CC4)cc3)nc3ccccc23)CC1 | 8.82
Cc1cccc(-c2cc(NCCCN3CCN(C)CC3)c3ccccc3n2)c1 | 7.56
Fc1ccc(-c2cc(NCCCN3CCOCC3)c3ccccc3n2)cc1 | 7.17
CN1CCN(Cc2cccc(-c3cc(NCCC4CCCN4C)c4ccccc4n3)c2)CC1 (stereo unspecified) | 8.11
Cc1cccc(-c2cc(NCCCn3ccnc3)c3ccccc3n2)c1 | 6.71
CN1CCN(Cc2cc(Nc3cc(-c4ccc(F)cc4)nc4ccccc34)cc(CN3CCN(C)CC3)c2O)CC1 | 8.76
CN1CCN(CCCNc2cc(-c3ccc(CN4CCN(C)CC4)cc3)nc3ccccc23)CC1 | 8.17
CCN1CCCC1CNc1cc(-c2cccc(C)c2)nc2ccccc12 (stereo unspecified) | 7.66
Cc1cccc(-c2cc(NCCC3CCCN3C)c3ccccc3n2)c1 (stereo unspecified) | 7.85
Cc1cccc(-c2cc(NCCCN3CCOCC3)c3ccccc3n2)c1 | 7.3
CN1CCN(c2ccc(-c3cc(NCCC4CCCN4C)c4ccccc4n3)cc2)CC1 (stereo unspecified) | 8.7
CCN1CCCC1CNc1cc(-c2ccc(F)cc2)nc2ccccc12 (stereo unspecified) | 7.77
CN1CCN(Cc2cc(Nc3cc(-c4ccc(F)cc4)nc4ccccc34)ccc2O)CC1 | 7.67
CN1CCN(Cc2cccc(-c3cc(NCCCn4ccnc4)c4ccccc4n3)c2)CC1 | 6.92
Cc1ccc(-c2cc(Nc3ccc(O)c(CN4CCN(C)CC4)c3)c3ccccc3n2)cc1 | 7.88
CN1CCN(c2ccc(-c3cc(NCCCN4CCOCC4)c4ccccc4n3)cc2)CC1 | 8.66
CN1CCN(c2ccc(-c3cc(NCCN4CCCC4)c4ccccc4n3)cc2)CC1 | 8.62
CN1CCN(c2ccc(-c3cc(NCCCCN4CCCC4)c4ccccc4n3)cc2)CC1 | 8.26
Cc1cccc(-c2cc(OCCN(C)C)c3ccccc3n2)c1 | 5.51
CN1CCN(Cc2ccc(-c3cc(NCCN4CCCC4)c4ccccc4n3)cc2)CC1 | 8.49
Fc1ccc(-c2cc(NCCCCN3CCCC3)c3ccccc3n2)cc1 | 7.68
